Reference: ChEMBL document CHEMBL1153380, “Discovery of potent and orally active 3-alkoxy-5-phenoxy-N-thiazolyl benzamides as novel allosteric glucokinase activators” (Bioorg Med Chem, 2009)
Calls of active or inactive are those of the source. The calls are words filed in the database; no cut-off is given here.

Experiments:
[1] = Half life in Sprague-Dawley rat at 1 mg/kg, iv; type: ADME, organism-based; set-up: dose 1 mg/kg, route intravenous; details: in vivo
[2] = Tmax in Sprague-Dawley rat at 3 mg/kg, po; type: ADME, organism-based; set-up: dose 3 mg/kg, route oral; details: in vivo
Mus musculus = assay: Glucose lowering effect in normal-fed ICR mouse assessed as decrease in plasma glucose AUC level at 30 mg/kg, po; type: functional, organism-based; set-up: dose 30 mg/kg
How it was run: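 Mice given a single oral dose in 0.5% methylcellulose vehicle. Blood glucose measured just before dosing and at 0.5, 1, 1.5, 2, 3 and 4 h after dosing.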

[3] = Volume of distribution at steady state in Sprague-Dawley rat at 1 mg/kg, iv; type: ADME, organism-based; set-up: dose 1 mg/kg, route intravenous; details: in vivo, read-out: Vdss
Hexokinase-4 [4] = target: T1, Hexokinase-4 (Homo sapiens, UniProt P35557); assay: Activation of flag-tagged human recombinant liver glucokinase expressed in Escherichia coli by glucose-6-phosphate dehydrogenase coupled continuous spectrophotometric assay in presence of 2.5 mM glucose
T1 sequence (P35557 whole entry): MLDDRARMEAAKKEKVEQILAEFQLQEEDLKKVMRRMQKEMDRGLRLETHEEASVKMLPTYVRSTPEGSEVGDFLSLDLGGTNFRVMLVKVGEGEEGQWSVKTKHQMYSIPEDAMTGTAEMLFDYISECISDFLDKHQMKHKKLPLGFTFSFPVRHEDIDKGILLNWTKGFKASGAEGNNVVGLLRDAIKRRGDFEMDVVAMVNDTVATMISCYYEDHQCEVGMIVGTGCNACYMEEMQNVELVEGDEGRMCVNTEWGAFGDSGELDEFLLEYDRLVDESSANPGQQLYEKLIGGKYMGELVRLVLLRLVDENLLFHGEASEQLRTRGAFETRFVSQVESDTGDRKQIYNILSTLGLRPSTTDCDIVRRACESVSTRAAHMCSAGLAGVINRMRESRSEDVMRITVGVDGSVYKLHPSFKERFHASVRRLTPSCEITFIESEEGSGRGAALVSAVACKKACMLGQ

[5] = AUC (0 to infinity) in Sprague-Dawley rat at 1 mg/kg, iv; type: ADME, organism-based; set-up: time infinity, dose 1 mg/kg, route intravenous; details: plasma
Hexokinase-4 [6] = target: T1, Hexokinase-4; assay: Activation of flag-tagged human recombinant liver glucokinase expressed in Escherichia coli by glucose-6-phosphate dehydrogenase coupled continuous spectrophotometric assay in presence of 10 mM glucose
[7] = Total clearance in Sprague-Dawley rat at 1 mg/kg, iv; type: ADME, organism-based; set-up: dose 1 mg/kg, route intravenous; details: in vivo
[8] = Oral bioavailability in Sprague-Dawley rat at 3 mg/kg; type: ADME, organism-based; details: in vivo
Rattus norvegicus = assay: Glucose lowering effect in overnight-fasted po dosed Wistar rat assessed as decrease in glucose AUC level administered 30 mins before oral glucose challenge by OGTT; type: functional, organism-based
How it was run: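 Rats dosed orally in 0.5% methylcellulose vehicle, then given an oral glucose challenge (2 g/kg) 30 min later. Plasma glucose measured just before and after the challenge. Glucose AUC used as read-out.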

[9] = Cmax in Sprague-Dawley rat at 3 mg/kg, po; type: ADME, organism-based; set-up: dose 3 mg/kg, route oral; details: in vivo
[10] = AUC (0 to infinity) in Sprague-Dawley rat at 3 mg/kg, po; type: ADME, organism-based; set-up: time infinity, dose 3 mg/kg, route oral; details: plasma

| SMILES | EC50 (Hexokinase-4 [4]) | EC50 (Hexokinase-4 [6]) | other results |
| --- | --- | --- | --- |
| Cc1csc(NC(=O)c2cc(Oc3ccc(S(C)(=O)=O)cc3)cc(OC(C)C)c2)n1 | 0.33 µM | 130 nM | half-life [1]: 66 min; Tmax [2]: 1 h; Activity (Mus musculus): Active; Vd [3]: 0.4 L/kg; AUC(0-inf) [5]: 9.7 µM·h; clearance [7]: 4.1 mL/min/kg; bioavailability [8]: 40%; Activity (Rattus norvegicus): Dose-dependent effect; Cmax [9]: 2900 nM; AUC(0-inf) [10]: 12 µM·h |
| Cc1csc(NC(=O)c2cc(Oc3ccccc3S(C)(=O)=O)ccc2Oc2ccccc2)n1 | > 30 µM | > 30000 nM |  |
| CCOc1cc(Oc2ccccc2S(C)(=O)=O)cc(C(=O)Nc2nc(C)cs2)c1 | 2.4 µM | 2100 nM |  |
| Cc1csc(NC(=O)c2cccc(Oc3ccccc3S(C)(=O)=O)c2)n1 | 5.5 µM | 1100 nM |  |
| Cc1csc(NC(=O)c2cccc(Oc3ccccc3C)c2)n1 | 3.2 µM | 820 nM |  |
| Cc1csc(NC(=O)c2cccc(Oc3ccccc3)c2)n1 | 19 µM | 800 nM |  |
| Cc1csc(NC(=O)c2cccc(Oc3cccc(F)c3)c2)n1 | 6.3 µM | 2200 nM |  |
| Cc1csc(NC(=O)c2cccc(Oc3ccc(S(C)(=O)=O)cc3)c2)n1 | 29 µM | 3400 nM |  |
| COc1cc(Oc2ccccc2S(C)(=O)=O)cc(C(=O)Nc2nc(C)cs2)c1 | 11 µM | 1900 nM |  |
| Cc1csc(NC(=O)c2cc(Oc3ccccc3S(C)(=O)=O)ccc2OC(C)C)n1 | > 30 µM | > 30000 nM |  |
| CCOc1ccccc1Oc1cccc(C(=O)Nc2nc(C)cs2)c1 | 5.4 µM | 1900 nM |  |
| Cc1csc(NC(=O)c2cccc(Oc3ccccc3F)c2)n1 | 2.4 µM | 450 nM |  |
| Cc1cccc(Oc2cccc(C(=O)Nc3nc(C)cs3)c2)c1 | 8.2 µM | 2300 nM |  |
| Cc1csc(NC(=O)c2cccc(Oc3cccc(S(C)(=O)=O)c3)c2)n1 | 18 µM | 1100 nM |  |
| COc1ccccc1Oc1cccc(C(=O)Nc2nc(C)cs2)c1 | 2.2 µM | 490 nM |  |
| Cc1csc(NC(=O)c2cc(Oc3cccc(S(C)(=O)=O)c3)cc(OC(C)C)c2)n1 | 1.1 µM | 90 nM |  |
| Cc1csc(NC(=O)c2cccc(Oc3ccc(F)cc3)c2)n1 | 21 µM | 4200 nM |  |
| Cc1csc(NC(=O)c2cc(Oc3ccccc3)cc(Oc3cccc(S(C)(=O)=O)c3)c2)n1 | 1.1 µM | 940 nM |  |
| Cc1ccc(Oc2cccc(C(=O)Nc3nc(C)cs3)c2)cc1 | 5.9 µM | 6400 nM |  |
| Cc1csc(NC(=O)c2cc(Oc3ccccc3)cc(Oc3ccccc3S(C)(=O)=O)c2)n1 | 1.1 µM | 610 nM |  |
| Cc1csc(NC(=O)c2cc(Oc3ccccc3S(C)(=O)=O)cc(OC(C)C)c2)n1 | 2.1 µM | 440 nM |  |
| Cc1csc(NC(=O)c2cc(Oc3ccccc3)cc(Oc3ccc(S(C)(=O)=O)cc3)c2)n1 | 0.42 µM | 350 nM |  |
